Laboratory results from ChEMBL document CHEMBL4261523, “PAIN-less identification and evaluation of small molecule inhibitors against protein tyrosine phosphatase 1B” (Medchemcomm, 2017).
Active and inactive are the calls of the source. No cut-off for these calls is given here.

Legend:
[1] = biological target: T1, Tyrosine-protein phosphatase non-receptor type 1 (Homo sapiens) (UniProt P18031); assay: (§1) Inhibition of PTP1B (1 to 298 residues) (unknown origin) using DifMUP as substrate preincubated for 30 mins followed by substrate addition and measured after 30 mins by fluorescence assay
T1 sequence (whole entry): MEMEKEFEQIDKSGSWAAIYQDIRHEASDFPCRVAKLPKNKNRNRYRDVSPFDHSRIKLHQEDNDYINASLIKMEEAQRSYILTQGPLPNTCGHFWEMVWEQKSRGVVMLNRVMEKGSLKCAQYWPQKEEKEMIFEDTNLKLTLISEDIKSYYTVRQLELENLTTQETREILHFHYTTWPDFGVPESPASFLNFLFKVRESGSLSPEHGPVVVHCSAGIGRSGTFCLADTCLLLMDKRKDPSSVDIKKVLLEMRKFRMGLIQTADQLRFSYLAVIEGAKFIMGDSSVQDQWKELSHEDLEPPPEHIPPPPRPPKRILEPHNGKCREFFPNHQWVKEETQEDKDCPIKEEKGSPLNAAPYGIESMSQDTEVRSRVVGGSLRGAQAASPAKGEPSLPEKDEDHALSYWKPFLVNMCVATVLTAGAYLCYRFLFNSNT
Method in brief: (§2)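 PTP1B catalytic domain (aa 1–298, 5 nM final) preincubated with compound (diluted in DMSO) 30 min at RT in the dark. DifMUP (30 μM final) added, 30 min at RT. Stopped with H2O2 (0.5% final), 30 min RT. Fluorescence read at Ex 360/Em 450 nm. Buffer: 50 mM citrate pH 6.0, 100 mM NaCl, 1 mM EDTA, 0.1 mM DTT, 0.01% Brij35.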

[2] = biological target: T2, Tyrosine-protein phosphatase non-receptor type 1 (Homo sapiens, UniProt P18031); assay: as §1; method in brief: as §2
T2 sequence (P18031 whole entry): T1 sequence (whole entry)

[3] = Effect on fluorescence read out during PTP1B enzymatic reaction compound treated post enzyme-substrate reaction and susequent H2O2-mediated enzyme deactivation
Method in brief: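 Read-out counter assay. PTP1B (aa 1–298) turned over DifMUP first, then the enzyme was deactivated with H2O2 and compound added. A drop in fluorescence (Ex 360/Em 450 nm) marks interference with the read-out. Concentration–response format.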

[4] = Self-aggregating behavior of compound at 32 to 500 uM by 1D-1H NMR method; assay type: physicochemical
Method in brief: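 Self-association check by 1D 1H NMR. Dilution series from 500 to 32 μM compound in 5 mM TRIS pH 7.4, 50 mM NaCl, 5% DMSO-d6. Concentration-dependent shifts of aromatic resonances were monitored.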

[5] = Intrinsic redox activity of compound after 60 mins in presence of resazurin/DTT
[6] = biological target: T2, Tyrosine-protein phosphatase non-receptor type 1; assay: Competitive inhibition of PTP1B (1 to 298 residues) (unknown origin) using 15 uM DifMUP as substrate preincubated for 30 mins followed by substrate addition and measured after 30 mins by fluorescence assay
Method in brief: (§3)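 PTP1B aa 1–298 (5 nM final) preincubated with compound 30 min at RT in the dark, then DifMUP added, 30 min at RT. Stopped with 0.5% final H2O2, 30 min. Fluorescence read at Ex 360/Em 450 nm. Buffer: citrate pH 6.0, NaCl, EDTA, DTT, Brij35.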

[7] = biological target: T2, Tyrosine-protein phosphatase non-receptor type 1; assay: Competitive inhibition of PTP1B (1 to 298 residues) (unknown origin) using 30 uM DifMUP as substrate preincubated for 30 mins followed by substrate addition and measured after 30 mins by fluorescence assay; method in brief: as §2
[8] = biological target: T2, Tyrosine-protein phosphatase non-receptor type 1; assay: Competitive inhibition of PTP1B (1 to 298 residues) (unknown origin) using 60 uM DifMUP as substrate preincubated for 30 mins followed by substrate addition and measured after 30 mins by fluorescence assay; method in brief: as §3
[9] = biological target: T1, Tyrosine-protein phosphatase non-receptor type 1 (Homo sapiens); assay: Reversible inhibition of PTP1B (1 to 298 residues) (unknown origin) using 10 fold excess DifMUP as substrate preincubated for 30 mins followed by substrate addition and measured after 30 mins by fluorescence assay

Row | inhibition [1] | IC50 [2] [µM] | Activity [3] | SMILES | other results
1 |  | 67 | Active | COc1ccc2cc3[n+](cc2c1OC)CCc1cc2c(cc1-3)OCO2 [BERBERINE] | Activity [4]: Active
2 |  | 20 | inactive | Cc1c(C)c2c(c(C)c1OC(=O)CCC(=O)O)CC[C@@](C)(CCC[C@H](C)CCC[C@H](C)CCCC(C)C)O2 [(+)-ALPHA-TOCOPHERYL SUCCINATE] | Activity [5]: inactive; IC50 [6]: 25.1 µM; IC50 [7]: 39 µM; IC50 [8]: 45.6 µM; inhibition [9]: Active
3 | inactive |  |  | CC(=O)Oc1c(C)c(C)c2c(c1C)CC[C@@](C)(CCC[C@H](C)CCC[C@H](C)CCCC(C)C)O2 | 
4 |  |  | inactive | O=C(O)C(=O)Nc1sc2c(c1C(=O)O)CCNC2 | 

The remaining lines, values behind:

Row | SMILES | inhibition [1] | IC50 [2] [µM] | Activity [3] | other results
5 | CN(C)c1ccc2nc3ccc(=[N+](C)C)cc-3sc2c1 | Active |  |  | 
6 | Cc1c(C)c2c(c(C)c1O)CC[C@@](C)(CCC[C@H](C)CCC[C@H](C)CCCC(C)C)O2 | inactive |  |  | 
7 | COc1cc2c(cc1OC)-c1cc3ccc(OC)c(OC)c3c[n+]1CC2 [PALMITINE] |  | 234 | Active | 
8 | Cc1c(C)c2c(c(C)c1OC(=O)CCC(=O)O)CCC(C)(C)O2 | inactive |  |  | 
